Inconclusive results are not listed.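 The calls were made as follows, unless noted: active = viability increase at or above a cutoff of the median across tested compounds plus 3 SD (cut at about 8.5% in these data, passing the limit was not always enough); inconclusive = some gains above the cutoff, reason not given; inactive = the rest.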
Columns and labels:
[1] = OD615 S. cerevisiae growth inhibition, permissive medium, pilot counter-assay, permissive growth control for S. cerevisiae lifespan shortening project (AID 705;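 active = growth inhibition above 25% in both replicates, a cutoff set 3 SD above the mean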); conditions: OD615, 24 h, at 10 µM, stronger effect = higher value
In short: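 Material: engineered DeaD yeast; compound dosing: one dose 10 µM, DMSO 0.25% final; measure: yeast growth inhibition indicated by reduced 24 h OD615; detection: OD615 turbidity read; incubation: cells pre-grown 4 h, then 24 h compound exposure, 30 °C humidified; medium: permissive synthetic complete medium with raffinose and galactose carbon sources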

[2] = Restrictive medium S. cerevisiae growth inhibition, OD615, pilot screen of yeast lifespan reduction project, restrictive growth control (AID 706;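 active = growth inhibition above a set limit, 3 SD over mean compound inhibition, in both replicates, cut at about 43% in these data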;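 also: modified DeaD lifespan yeast strain shifted to restrictive glucose medium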); conditions: OD615, 48 h, at 10 µM, stronger effect = higher value
In short: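 material = engineered S. cerevisiae DeaD strain | medium = glucose-based CSMM-D restrictive medium | times = 4 h pre-incubation, 48 h exposure at 30 °C | technique = OD615 absorbance reading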

[3] = viability gain of MRP-1-high H69AR cells under doxorubicin, pilot screen, MRP-1 activator project, CellTiter-Glo, duplicate (AID 807); conditions: H69AR viability with doxorubicin, CellTiter-Glo luminescence; at 10 µM; stronger effect = higher value;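 also: compound pretreatment 18-22 h then 72 h combined with doxorubicin; 0% = doxorubicin alone and 100% = vehicle without doxorubicin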
[4] = growth suppression of beta-catenin knockout HCT116, pilot screen, human colon tumor cells (AID 823;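 active = cell viability at or below a set limit in both duplicate runs, the limit being the all-compound median minus 4 SD, cut at about 23% in these data, passing the limit was not always enough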;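 also: 0% = wells killed by 20 µM Hyamine and 100% = untreated DMSO cell wells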); conditions: CellTiter-Glo, 60 h, at 10 µM, stronger effect = lower value
[5] = growth suppression of PTEN-deleted HCT116, pilot screen, cell-based, HCT116 clonal line, CellTiter-Glo (AID 824;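 active = viability at or below 27.92% in each of two runs, the all-compound median minus 4 SD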;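 also: 0% = 20 µM Hyamine control and 100% = vehicle cell control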); conditions: 60 h, at 10 µM, stronger effect = lower value
[6] = inhibitors of the yeast RAM network, pilot screen, dse1pr::URA3 reporter, 5-FOA selection (AID 869;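 active = inhibition over a set limit, the all-compound mean plus 3 SD, in both replicate runs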;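 also: 0% = DMSO wells with no growth and 100% = 10 µM 1-NA-PP1 with full growth; RAM network block rescues cells from 5-FOA so hits raise OD615 growth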); conditions: S. cerevisiae dse1pr::URA3 5-FOA growth, OD615, 2 d; at 10 µM; stronger effect = higher value; strain carries analog-sensitive mutant Cbk1 kinase
[7] = RAM signaling pathway blockade in yeast – S. cerevisiae, Pdr1DBD-CYC8 efflux-inhibited sensitized strain, primary screen (AID 1298;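 active = RAM network inhibition above 8.4% in each of two replicates, 3 SD over the compound average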;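 also: 0% = DMSO untreated cells without growth and 100% = 10 µM 1-NA-PP1 full growth; higher means more yeast growth rescued from 5-FOA killing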); conditions: S. cerevisiae cbk1-as DSE1-URA3 strain, 5-FOA growth OD615, 2 d; at 50 µM; stronger effect = higher value

CCCCC(=O)Nc1ncc2c(n1)CC(C)(C)CC2=O
inactive: growth inhibition [1] -7.95% | growth inhibition [2] -5.04% | viability increase [3] -2.35% | viability [4] 96.1% | viability [5] 98.2% | inhibition [6] 2.94% | RAM network inhibition [7] 1.03%

CCOc1ccccc1C1CC(c2ccccc2)Nc2nc(N)nn21 (stereo not drawn)
inactive: growth inhibition [1] -1.36% | growth inhibition [2] 8.93% | viability increase [3] -1.31% | viability [4] 97.2% | viability [5] 88.2% | inhibition [6] 2.27% | RAM network inhibition [7] 2.72%

CN1CCN(c2cc(=O)n(C3CCCCC3)c(=O)[nH]2)CC1
inactive: growth inhibition [1] -17.5% | growth inhibition [2] -8.34% | viability increase [3] 0.57% | viability [4] 101% | viability [5] 103% | inhibition [6] 1.9% | RAM network inhibition [7] 1.26%

CCOc1ccc(-c2nc(CSCC(=O)N3CCN(C(=O)c4ccco4)CC3)c(C)o2)cc1
inactive: growth inhibition [1] -0.515% | growth inhibition [2] 26% | viability increase [3] -2.43% | viability [4] 81.9% | viability [5] 90.4% | inhibition [6] 0.525% | RAM network inhibition [7] 10.9%

CCn1cc(C2N3CC4(C)CN2CC(C)(C3)C4=O)c2ccccc21 (stereo not drawn)
inactive: growth inhibition [1] -13.9% | growth inhibition [2] -16.4% | viability increase [3] -0.78% | viability [4] 97.3% | viability [5] 100% | inhibition [6] 1.94% | RAM network inhibition [7] 0.48%

COc1ccc(OC)c(C2=Nn3c(nnc3-c3ccncc3)SC2)c1
inactive: growth inhibition [1] 0.735% | growth inhibition [2] 11.2% | viability increase [3] -2.51% | viability [4] 78.1% | viability [5] 71.1% | inhibition [6] 0.84% | RAM network inhibition [7] 5.82%

O=C(O)CC1C(=O)NCCN1CCCc1ccccc1 (stereo not drawn)
inactive: growth inhibition [1] -11.4% | growth inhibition [2] -8.64% | viability increase [3] -0.23% | viability [4] 97.8% | viability [5] 97.9% | inhibition [6] 0.455% | RAM network inhibition [7] -1.48%

CCCOc1ccc(C(=O)NCCC(=O)NCCCC(=O)OCC)cc1
inactive: growth inhibition [1] -14.6% | growth inhibition [2] -20.7% | viability increase [3] 0.2% | viability [4] 91.8% | viability [5] 104% | inhibition [6] 1.34% | RAM network inhibition [7] 0.47%

Cc1ccc(Cn2nnc3c(=O)n(CC(=O)c4ccccc4)cnc32)cc1
inactive: growth inhibition [1] -5.55% | growth inhibition [2] -9.49% | viability increase [3] -2.92% | viability [4] 96.7% | viability [5] 91.5% | inhibition [6] 3.42% | RAM network inhibition [7] 5.01%

OCCNCCCCCOc1ccc(F)cc1
inactive: growth inhibition [1] -1.2% | growth inhibition [2] -16.2% | viability increase [3] -1.34% | viability [4] 96.2% | viability [5] 94.5% | inhibition [6] 2.19% | RAM network inhibition [7] 0.69%

COC(=O)c1c(NC(=O)C2CC2)sc2c1CCN(C(C)=O)C2
inactive: growth inhibition [1] -10.8% | growth inhibition [2] -31.3% | viability increase [3] -0.44% | viability [4] 105% | viability [5] 91.6% | inhibition [6] 1.98% | RAM network inhibition [7] -1.38%

Cn1cccc1Cc1nnc(SCC(=O)Nc2ccc3c(c2)OCO3)n1-c1ccc(F)cc1
inactive: growth inhibition [1] 8.39% | growth inhibition [2] 14.1% | viability increase [3] -1.95% | viability [4] 90.4% | viability [5] 91.3% | inhibition [6] 1.56% | RAM network inhibition [7] 8.29%

CSC1=NCCN1C(=O)Cc1ccc(Cl)cc1
inactive: growth inhibition [1] 1.21% | growth inhibition [2] -7% | viability increase [3] 4.4% | viability [4] 108% | viability [5] 96.7% | inhibition [6] 0.105% | RAM network inhibition [7] -0.15%

CCOC(=O)c1ccccc1NC(=O)Cn1cnc2c(nnn2-c2ccc(C)cc2)c1=O
inactive: growth inhibition [1] -7.68% | growth inhibition [2] 4.12% | viability increase [3] -4.32% | viability [4] 97% | viability [5] 88% | inhibition [6] 2.62% | RAM network inhibition [7] 3.5%

O=C(Cn1cc2c(n1)CCCC2)Nc1ccccc1Cl
inactive: growth inhibition [1] -4.82% | growth inhibition [2] -3.03% | viability increase [3] -1.53% | viability [4] 99.4% | viability [5] 98.9% | inhibition [6] 1.91% | RAM network inhibition [7] 1.47%

CCOC(=O)N1CCN(C(=O)C2CCN(Cc3nc(-c4ccccc4C)oc3C)CC2)CC1
inactive: growth inhibition [1] -13.5% | growth inhibition [2] -31.5% | viability increase [3] -1.65% | viability [4] 85.3% | viability [5] 88% | inhibition [6] 0.75% | RAM network inhibition [7] 1.63%

O=C(c1ccccc1)N1CCN(C2CC(=O)N(CCc3ccccc3)C2=O)CC1 (stereo not drawn)
inactive: growth inhibition [1] -3.21% | growth inhibition [2] 4.64% | viability increase [3] 1.3% | viability [4] 96.8% | viability [5] 100% | inhibition [6] 2.52% | RAM network inhibition [7] 4.98%

O=C(NC(=O)c1ccccc1)OCC(F)(F)F
inactive: growth inhibition [1] -6.06% | growth inhibition [2] -1.48% | viability increase [3] 0.71% | viability [4] 98.9% | viability [5] 103% | inhibition [6] 0.34% | RAM network inhibition [7] 3.03%

CCCCn1c(CNC(=O)CC)nc2ccccc21
inactive: growth inhibition [1] -4.54% | growth inhibition [2] -9.44% | viability increase [3] -2.1% | viability [4] 103% | viability [5] 102% | inhibition [6] 0.825% | RAM network inhibition [7] 1.89%

O=C(NCCCNCc1ccccc1)c1ccc(/C=N/O)nc1
inactive: growth inhibition [1] -8.54% | growth inhibition [2] -12.5% | viability increase [3] -1.94% | viability [4] 93.2% | viability [5] 97.9% | inhibition [6] 1.73% | RAM network inhibition [7] 3.09%

C=C(C)Cn1c(N2CCCC2)nc2c1c(=O)[nH]c(=O)n2C
inactive: growth inhibition [1] -1.91% | growth inhibition [2] -5.8% | viability increase [3] -1.97% | viability [4] 108% | viability [5] 96.6% | inhibition [6] 1.32% | RAM network inhibition [7] 2.05%

Cn1c(NC(=O)C2CCCO2)cc(=O)n(C)c1=O (stereo not drawn)
inactive: growth inhibition [1] 0.76% | growth inhibition [2] 1.36% | viability increase [3] -0.7% | viability [4] 103% | viability [5] 99.8% | inhibition [6] 0.565% | RAM network inhibition [7] -0.47%

CCOC(=O)c1c(N=CN(C)C)c(C#N)n2c1CCC2
inactive: growth inhibition [1] -15.1% | growth inhibition [2] -6.7% | viability increase [3] -1.41% | viability [4] 101% | viability [5] 93.2% | inhibition [6] 1.11% | RAM network inhibition [7] 5.49%

COc1ccc(NC(=O)NCCCN2CCCC2=O)cc1
inactive: growth inhibition [1] -2.73% | growth inhibition [2] 8.62% | viability increase [3] 0.12% | viability [4] 105% | viability [5] 103% | inhibition [6] 0.945% | RAM network inhibition [7] -0.16%
